Tested on: KB
Assay: Cytotoxicity against human KB cells assessed as inhibition of cell proliferation at 10^-5 M after 72 hrs by MTS assay
Format: functional
Details: read-out: GI
Method in brief: (§1)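 KB cells seeded at 650 cells/well in 200 µl medium, dosed 24 h later with compounds from DMSO (1% DMSO final; controls DMSO only). After 72 h, MTS added for 3 h at 37 °C, A490 read; inhibition from treated/control OD ratio. Single-concentration tests in triplicate with docetaxel 2.5 10^-10 M reference; IC50 runs in separate duplicate.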

Compound | inhibition of growth at 10 µM
COc1ccc2c(c1)C(NC(=O)C(F)(F)F)CC(O)c1cc(OC)c(OC)cc1-2 (mixture of isomers) | 9%
COc1cc2c(c(OC)c1OC)-c1ccccc1C(NC(=O)C(F)(F)F)CC2=O (stereo unspecified) | 91%
COc1cc2c(c(OC)c1OC)-c1ccc(O)cc1C(NC(=O)C(F)(F)F)CC2=O (stereo unspecified) | 96%
COc1ccc2c(c1)C(NC(=O)C(F)(F)F)CC(O)c1cc(OC)c(OC)c(OC)c1-2 (stereo unspecified) | 94%
COc1ccc(-c2ccc(OC)c3c2C(NC(=O)C(F)(F)F)CC3=O)c(OC)c1OC (stereo unspecified) | 97%
COc1cc([C@@H]2c3cc4c(cc3C[C@H]3COC(=O)[C@@H]32)OCO4)cc(OC)c1OC [DESOXYPODOPHYLLOTOXIN] | 100%
COc1cc2c(cc1OC)[C@H](O)C[C@@H](NC(=O)C(F)(F)F)c1ccccc1-2 (racemic) | 9%
COc1cc2c(cc1OC)-c1ccc(O)cc1C(NC(=O)C(F)(F)F)CC2=O (stereo unspecified) | 40%
COc1cc2c(c(OC)c1OC)-c1ccccc1C(NC(=O)C(F)(F)F)CC2O (mixture of isomers) | 8%
COc1cc2c(cc1OC)-c1ccccc1C(NC(=O)C(F)(F)F)CC2=O (stereo unspecified) | 92%
COc1ccc2c(c1)C(NC(=O)C(F)(F)F)CC(=O)c1cc(OC)c(OC)c(OC)c1-2 (racemic) | 96%
COc1cc2c(c(OC)c1OC)-c1ccc(O)cc1C(NC(=O)C(F)(F)F)CC2O (mixture of isomers) | 60%
COc1cc2c(cc1OC)C(O)CC(NC(=O)C(F)(F)F)c1cc(O)ccc1-2 (mixture of isomers) | 2%
COc1ccc2c(c1)C(NC(=O)C(F)(F)F)CC(=O)c1cc(OC)c(OC)cc1-2 (stereo unspecified) | 38%

Tested on: KB
Assay: Cytotoxicity against human KB cells assessed as inhibition of cell proliferation at 10^-6 M after 72 hrs by MTS assay
Format: functional
Details: read-out: GI
Method in brief: as §1

Compound | inhibition of growth at 1 µM
COc1ccc2c(c1)C(NC(=O)C(F)(F)F)CC(O)c1cc(OC)c(OC)cc1-2 (mixture of isomers) | 0%
COc1cc2c(c(OC)c1OC)-c1ccccc1C(NC(=O)C(F)(F)F)CC2=O (stereo unspecified) | 18%
COc1cc2c(c(OC)c1OC)-c1ccc(O)cc1C(NC(=O)C(F)(F)F)CC2=O (stereo unspecified) | 37%
COc1ccc2c(c1)C(NC(=O)C(F)(F)F)CC(O)c1cc(OC)c(OC)c(OC)c1-2 (stereo unspecified) | 0%
COc1ccc(-c2ccc(OC)c3c2C(NC(=O)C(F)(F)F)CC3=O)c(OC)c1OC (stereo unspecified) | 0%
COc1cc([C@@H]2c3cc4c(cc3C[C@H]3COC(=O)[C@@H]32)OCO4)cc(OC)c1OC [DESOXYPODOPHYLLOTOXIN] | 100%
COc1cc2c(cc1OC)[C@H](O)C[C@@H](NC(=O)C(F)(F)F)c1ccccc1-2 (racemic) | 0%
COc1cc2c(cc1OC)-c1ccc(O)cc1C(NC(=O)C(F)(F)F)CC2=O (stereo unspecified) | 0%
COc1cc2c(c(OC)c1OC)-c1ccccc1C(NC(=O)C(F)(F)F)CC2O (mixture of isomers) | 0%
COc1cc2c(cc1OC)-c1ccccc1C(NC(=O)C(F)(F)F)CC2=O (stereo unspecified) | 0%
COc1ccc2c(c1)C(NC(=O)C(F)(F)F)CC(=O)c1cc(OC)c(OC)c(OC)c1-2 (racemic) | 98%
COc1cc2c(c(OC)c1OC)-c1ccc(O)cc1C(NC(=O)C(F)(F)F)CC2O (mixture of isomers) | 0%
COc1cc2c(cc1OC)C(O)CC(NC(=O)C(F)(F)F)c1cc(O)ccc1-2 (mixture of isomers) | 0%
COc1ccc2c(c1)C(NC(=O)C(F)(F)F)CC(=O)c1cc(OC)c(OC)cc1-2 (stereo unspecified) | 0%

Tested on: not listed separately
Assay: Inhibition of tubulin polymerization
Details: not given
Method in brief: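 Sheep brain microtubule protein was purified by two assembly/disassembly cycles (37 °C/0 °C) in 100 mM MES pH 6.6, 1 mM EGTA, 0.5 mM MgCl2. Samples were incubated 10 min at 37 °C, then 5 min at 0 °C, and polymerization was read by turbidimetry at 350 nm. Compounds were tested at 6.7 10^-5 M in triplicate, with deoxypodophyllotoxin as reference.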

Compound | IC50
COc1ccc2c(c1)[C@@H](NC(C)=O)CCc1cc(OC)c(OC)c(OC)c1-2 | 700 nM

Organism: Ovis aries
Assay: Inhibition of sheep brain tubulin polymerization at 6.7 x 10^-5 M after 15 mins by turbidimetry analysis
Details: not given
Method in brief: (§2)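 Microtubule protein from sheep brain, purified by two assembly/disassembly cycles (37 °C/0 °C) in 100 mM MES pH 6.6, 1 mM EGTA, 0.5 mM MgCl2. Compound with microtubule solution held 10 min at 37 °C then 5 min at 0 °C; polymerization followed by turbidity at 350 nm. Screened at 6.7 10^-5 M in triplicate, deoxypodophyllotoxin reference.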

Compound | inhibition
COc1ccc2c(c1)C(NC(=O)C(F)(F)F)CC(O)c1cc(OC)c(OC)cc1-2 (mixture of isomers) | 2%
COc1cc2c(c(OC)c1OC)-c1ccccc1C(NC(=O)C(F)(F)F)CC2=O (stereo unspecified) | 48%
COc1cc2c(c(OC)c1OC)-c1ccc(O)cc1C(NC(=O)C(F)(F)F)CC2=O (stereo unspecified) | 62%
COc1ccc2c(c1)C(NC(=O)C(F)(F)F)CC(O)c1cc(OC)c(OC)c(OC)c1-2 (stereo unspecified) | 18%
COc1ccc(-c2ccc(OC)c3c2C(NC(=O)C(F)(F)F)CC3=O)c(OC)c1OC (stereo unspecified) | 33%
COc1cc([C@@H]2c3cc4c(cc3C[C@H]3COC(=O)[C@@H]32)OCO4)cc(OC)c1OC [DESOXYPODOPHYLLOTOXIN] | 100%
COc1cc2c(cc1OC)[C@H](O)C[C@@H](NC(=O)C(F)(F)F)c1ccccc1-2 (racemic) | 23%
COc1cc2c(cc1OC)-c1ccc(O)cc1C(NC(=O)C(F)(F)F)CC2=O (stereo unspecified) | 24%
COc1cc2c(c(OC)c1OC)-c1ccccc1C(NC(=O)C(F)(F)F)CC2O (mixture of isomers) | 89%
COc1cc2c(cc1OC)-c1ccccc1C(NC(=O)C(F)(F)F)CC2=O (stereo unspecified) | 12%
COc1ccc2c(c1)C(NC(=O)C(F)(F)F)CC(=O)c1cc(OC)c(OC)c(OC)c1-2 (racemic) | 89%
COc1cc2c(c(OC)c1OC)-c1ccc(O)cc1C(NC(=O)C(F)(F)F)CC2O (mixture of isomers) | 29%
COc1cc2c(cc1OC)C(O)CC(NC(=O)C(F)(F)F)c1cc(O)ccc1-2 (mixture of isomers) | 13%
COc1ccc2c(c1)C(NC(=O)C(F)(F)F)CC(=O)c1cc(OC)c(OC)cc1-2 (stereo unspecified) | 63%

Tested on: not listed separately
Assay: Inhibition of sheep brain tubulin polymerization after 15 mins by turbidimetry analysis
Set-up: species or system Ovis aries
Details: not given
Method in brief: as §2

Compound | IC50
COc1cc2c(c(OC)c1OC)-c1ccccc1C(NC(=O)C(F)(F)F)CC2=O (stereo unspecified) | 80000 nM
COc1cc2c(c(OC)c1OC)-c1ccc(O)cc1C(NC(=O)C(F)(F)F)CC2=O (stereo unspecified) | 37000 nM
COc1cc([C@@H]2c3cc4c(cc3C[C@H]3COC(=O)[C@@H]32)OCO4)cc(OC)c1OC [DESOXYPODOPHYLLOTOXIN] | 3200 nM
COc1cc2c(c(OC)c1OC)-c1ccccc1C(NC(=O)C(F)(F)F)CC2O (mixture of isomers) | 13000 nM
COc1ccc2c(c1)C(NC(=O)C(F)(F)F)CC(=O)c1cc(OC)c(OC)c(OC)c1-2 (racemic) | 12000 nM
COc1ccc2c(c1)C(NC(=O)C(F)(F)F)CC(=O)c1cc(OC)c(OC)cc1-2 (stereo unspecified) | 60000 nM

Tested on: KB
Assay: Cytotoxicity against human KB cells
Format: functional, cell-based
Details: not given
Method in brief: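 KB cells seeded at 650 cells/well and dosed 24 h later with compounds in DMSO (1% final). Screened at 10^-5 and 10^-6 M in triplicate, with docetaxel 2.5 10^-10 M as reference. After 72 h, MTS was added for 3 h at 37 °C and A490 was read. Inhibition was derived from treated/control OD. IC50 was run in separate duplicate when inhibition exceeded 80% at 10^-5 M.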

Compound | IC50
COc1ccc2c(c1)[C@@H](NC(C)=O)CCc1cc(OC)c(OC)c(OC)c1-2 | 19 nM

Tested on: KB
Assay: Cytotoxicity against human KB cells assessed as inhibition of cell proliferation after 72 hrs by MTS assay
Format: functional, cell-based
Details: not given
Method in brief: as §1

Compound | IC50
COc1cc2c(c(OC)c1OC)-c1ccccc1C(NC(=O)C(F)(F)F)CC2=O (stereo unspecified) | 2950 nM
COc1cc2c(c(OC)c1OC)-c1ccc(O)cc1C(NC(=O)C(F)(F)F)CC2=O (stereo unspecified) | 330 nM
COc1ccc2c(c1)C(NC(=O)C(F)(F)F)CC(O)c1cc(OC)c(OC)c(OC)c1-2 (stereo unspecified) | 1600 nM
COc1ccc(-c2ccc(OC)c3c2C(NC(=O)C(F)(F)F)CC3=O)c(OC)c1OC (stereo unspecified) | 1250 nM
COc1cc([C@@H]2c3cc4c(cc3C[C@H]3COC(=O)[C@@H]32)OCO4)cc(OC)c1OC [DESOXYPODOPHYLLOTOXIN] | 3 nM
COc1ccc2c(c1)C(NC(=O)C(F)(F)F)CC(=O)c1cc(OC)c(OC)c(OC)c1-2 (racemic) | 45 nM

Reference: ChEMBL document CHEMBL2010793, “Synthesis of novel 7-oxo and 7-hydroxy trifluoroallocolchicinoids with cytotoxic effect” (Bioorg Med Chem, 2012)
